Experimental data: PMC7126328 (Bioorganic & Medicinal Chemistry, 2013)
Several values for one entry are separate records, joined by “and”; a condition that tells them apart may be missing. Equal entries are not always repeated.

Assays:
[1] = test system: E. coli/pRAC-gfp; test: microbe, parasite or virus in culture; conditions: Escherichia coli, read-out: Inhibition/induction of the synthesis of the reporter protein GFP, E. coli/pRAC-gfp
[2] = test system: E. coli/pET36b-gfp; test: microbe, parasite or virus in culture; conditions: Escherichia coli, read-out: Inhibition/induction of the synthesis of the reporter protein GFP, E. coli/pET36b-gfp
[3] = test system: E. coli/pRAC-gfp; conditions: for Toxic and mutagenic effects on indicator cells E. coli/pRAC-gfp (in words): 150 μM; for The value of the fluorescence of GFP synthesized in biosensor cells, Biosensor E. coli/pRAC-gfp: 150 μM compound in culture medium, 1.5 h
[4] = test system: E. coli/pET36b-gfp; conditions: for Toxic and mutagenic effects on indicator cells E. coli/pET36b-gfp (in words): 150 μM; for The value of the fluorescence of GFP synthesized in biosensor cells, Biosensor E. coli/pET36b-gfp: 150 μM compound in culture medium, IPTG 1 mM
[5] = MTT cell viability assay, MT-4; type: cell-based; conditions: human, MT-4 cells
In short: (§1)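 Test compound, dissolved in DMSO, was added and cells were cultured for 72 h (37 °C, 5% CO2), three wells per concentration, with untreated cells as control. Then 1% MTT was added for 4 h, DMSO added and mixed 15 min, and OD read at 570 nm.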

[6] = MTT cell viability assay, U-937; type: cell-based; conditions: human, U-937 cells (monocytes)
In short: as §1

[7] = test system: MDCK cells; conditions: 48 h, MTT

SMILES | inhibition at 150 µM [1] [%] | inhibition at 150 µM [2] [%] | Toxic and mutagenic effects on indicator cells E. coli/pRAC-gfp (in words) [3] | The value of the fluorescence of GFP synthesized in biosensor cells, Biosensor E. coli/pRAC-gfp [3] [conventional units] | Toxic and mutagenic effects on indicator cells E. coli/pET36b-gfp (in words) [4] | The value of the fluorescence of GFP synthesized in biosensor cells, Biosensor E. coli/pET36b-gfp [4] [conventional units] | IC50 at 72 h [5] [µM] | IC50 at 72 h [6] [µM] | CTD50, cytotoxic concentration; the concentration leading to 50% death of cells [7]
CCN(CC)CC/N=C1\C[C@H]2CC[C@]1(C)C2(C)C [Compound 2, (E)-N^1,N^1-Diethyl-N^2-((1R,4R)-1,7,7-trimethylbicyclo[2.2.1]heptan-2-ylidene)ethane-1,2-diamine] | < 20 | < 20 | neither toxic nor mutagenic effects | 171.4 ± 14.5 | neither toxic nor mutagenic effects | 512.7 ± 32.4 | – | – | –
CC[N+](CC)(CCCCC[N+](CC)(CC)CC/N=C1\C[C@H]2CC[C@]1(C)C2(C)C)CC/N=C1\C[C@H]2CC[C@]1(C)C2(C)C [Compound 3a, N^1,N^1,N^5,N^5-Tetraethyl-N^1,N^5-bis(2-((E)-((1R,4R)-1,7,7-trimethylbicyclo[2.2.1]heptan-2-ylidene)amino)ethyl)pentane-1,5-diaminium bromide] | < 20 | < 20 | neither toxic nor mutagenic effects | 168.9 ± 13.5 | neither toxic nor mutagenic effects | 546.9 ± 65.6 | 57.5 ± 3.8 | 95.8 ± 5.6 | –
CC[N+](CC)(CCCCCC[N+](CC)(CC)CC/N=C1\C[C@H]2CC[C@]1(C)C2(C)C)CC/N=C1\C[C@H]2CC[C@]1(C)C2(C)C [Compound 3b, N^1,N^1,N^6,N^6-Tetraethyl-N^1,N^6-bis(2-((E)-((1R,4R)-1,7,7-trimethylbicyclo[2.2.1]heptan-2-ylidene)amino)ethyl)hexane-1,6-diaminium bromide] | < 20 | < 20 | neither toxic nor mutagenic effects | 186.2 ± 22.9 | neither toxic nor mutagenic effects | 495.5 ± 15.2 | 48.3 ± 3.2 | – | 1712 µM and 1712.3 ± 169.8 µM
CC[N+](CC)(CCCCCCCC[N+](CC)(CC)CC/N=C1\C[C@H]2CC[C@]1(C)C2(C)C)CC/N=C1\C[C@H]2CC[C@]1(C)C2(C)C [Compound 3c, N^1,N^1,N^8,N^8-Tetraethyl-N^1,N^8-bis(2-((E)-((1R,4R)-1,7,7-trimethylbicyclo[2.2.1]heptan-2-ylideneamino)ethyl)octane-1,8-diaminium bromide] | – | – | – | – | – | – | 69.8 ± 2.7 | 67.2 ± 5.9 | –
CC[N+](CC)(CCCCCCCC[N+](CC)(CC)CC/N=C1\C[C@H]2CC[C@]1(C)C2(C)C)CC/N=C1\C[C@H]2CC[C@]1(C)C2(C)C [Compound 3c] | – | – | highly toxic | 81.7 ± 3.6 | highly toxic | 165.5 ± 8.1 | – | – | 552.5 ± 49.1 µM
CC[N+](CC)(CCCCCCCCC[N+](CC)(CC)CC/N=C1\C[C@H]2CC[C@]1(C)C2(C)C)CC/N=C1\C[C@H]2CC[C@]1(C)C2(C)C [Compound 3d, N^1,N^1,N^9,N^9-Tetraethyl-N^1,N^9-bis(2-((E)-((1R,4R)-1,7,7-trimethylbicyclo[2.2.1]heptan-2-ylidene)amino)ethyl)nonane-1,9-diaminium bromide] | – | – | highly toxic | 95.9 ± 4.3 | highly toxic | 172.3 ± 6.2 | 66 ± 5.3 | 58.6 ± 3.4 | –
CC[N+](CC)(CCCCCCCCCC[N+](CC)(CC)CC/N=C1\C[C@H]2CC[C@]1(C)C2(C)C)CC/N=C1\C[C@H]2CC[C@]1(C)C2(C)C [Compound 3e, N^1,N^1,N^10,N^10-Tetraethyl-N^1,N^10-bis(2-((E)-((1R,4R)-1,7,7-trimethylbicyclo[2.2.1]heptan-2-ylidene)amino)ethyl)decane-1,10-diaminium bromide] | – | – | highly toxic | 56.9 ± 3.1 | highly toxic | 110.7 ± 7.2 | 66.1 ± 4.4 | 53.6 ± 2.2 | –
CC[N+](CC)(CCCCCCCCCCCC[N+](CC)(CC)CC/N=C1\C[C@H]2CC[C@]1(C)C2(C)C)CC/N=C1\C[C@H]2CC[C@]1(C)C2(C)C [Compound 3f, N^1,N^1,N^12,N^12-Tetraethyl-N^1,N^12-bis(2-((E)-((1R,4R)-1,7,7-trimethylbicyclo[2.2.1]heptan-2-ylidene)amino)ethyl)dodecane-1,12-diaminium bromide] | – | – | highly toxic | 49.3 ± 2.1 | highly toxic | 51.3 ± 4.6 | 40.4 ± 3.9 | 15.9 ± 1.1 | –
CC[N+](CC)(CC/N=C1\C[C@H]2CC[C@]1(C)C2(C)C)Cc1ccc(C[N+](CC)(CC)CC/N=C2\C[C@H]3CC[C@]2(C)C3(C)C)cc1 [Compound 3g, (R,R,E)-N,N′-(1,4-Phenylenebis(methylene))bis(N,N-diethyl-2-((E)-((1R,4R)-1,7,7-trimethylbicyclo[2.2.1]heptan-2-ylidene)amino)ethanaminium) bromide] | < 20 | < 20 | neither toxic nor mutagenic effects | 170.87 ± 8.9 | neither toxic nor mutagenic effects | 466.46 ± 4.1 | 40.5 ± 3 | 54.9 ± 2.6 | –
CC[N+](C)(CC)CC/N=C1\C[C@H]2CC[C@]1(C)C2(C)C [Compound 4a, N,N-Diethyl-N-methyl-2-((E)-((1R,4R)-1,7,7-trimethylbicyclo[2.2.1]heptan-2-ylidene)amino)ethanaminium iodide] | < 20 | < 20 | – | 189.21 ± 17.7 | – | 535.72 ± 307 | > 100 | 58.6 ± 4.6 | –
CC[N+](CC)(CC)CC/N=C1\C[C@H]2CC[C@]1(C)C2(C)C [Compound 4b, N,N,N-Triethyl-2-((E)-((1R,4R)-1,7,7-trimethylbicyclo[2.2.1]heptan-2-ylidene)amino)ethanaminium bromide] | < 20 | < 20 | neither toxic nor mutagenic effects | 176.9 ± 16.9 | neither toxic nor mutagenic effects | 547.9 ± 40.8 | > 100 | > 100 | –
